High-throughput results from PubChem BioAssay.
SKKanGAS inh: blocks kanamycin growth of S. pyogenes SKKanGAS strain; 1.3% of 300,000 active; BacTiter-Glo, 6 h; inhibition, % at 7.5 µM;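 active = mean replicate score, as percent of positive control median, at least 50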;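 note: strain carries kanamycin resistance gene driven by streptokinase promoter and grows in 40 µg/ml kanamycin; loss of luminescence reflects streptokinase promoter inhibition or plain growth inhibition; 0% = median of DMSO wells and 100% = positive control at its reference dose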
CSC inhib: blocks cancer stem cells. cancer stem cell-like cells viability, luminescence. inhibition, % at 7.5 µM. 1.1% of 300,000 active; in the data active = inhibition above about 75%; tested in HMLE shEcad cells
Beta cell apopt: beta cell apoptosis inhibition; INS-1E cytokine-induced death, ATP luminescence, 48 h; percent of positive-control rescue, neutral wells zero; protection from apoptosis, % (test concentration not listed); 0.8% of 300,000 active; AID 435005;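 active = Every replicate reaches about 75%, or at least half do and their mean reaches it too, limit read from the data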;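 note: 0% = cytokine-treated negative control wells and 100% = positive control rescue; higher means more ATP so stronger rescue from cytokine killing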
CHOP UPR activ: apoptotic UPR (CHOP) activation. CHO-CHOP luciferase reporter, luminescence; percent of tunicamycin response over DMSO baseline. activation, % at 10 µM. 0.34% of 330,000 active. AID 449763;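 active = at 10 µM dose, activation of 40% or more, normalized to positive control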;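 note: 100% = tunicamycin at 10 µg/mL and 0% = DMSO alone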
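Dosing – one dose, 10 µM in 0.5% DMSO · System – CHO-CHOP cells, stable luciferase reporter of PERK-eIF2a-CHOP signalling · Input – 500 cells/well · Control set – tunicamycin 10 µg/mL final as positive, DMSO-only wells as negative · Timing – 6 h compound treatment, 37 °C · Measure – % activation vs tunicamycin · Technique – luminescence read with Steady-Glo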
Mdm2 MdmX PPI: disrupts the human Mdm2-MdmX interaction. O15151+Q00987. SaOS-2 split-luciferase Mdm2/MdmX complementation, luminescence. inhibition, % at 8 µM. 3% of 330,000 active;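 active = inhibition of at least 50% at 8 µM in the primary screen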
Target sequence (O15151 whole entry, looked up): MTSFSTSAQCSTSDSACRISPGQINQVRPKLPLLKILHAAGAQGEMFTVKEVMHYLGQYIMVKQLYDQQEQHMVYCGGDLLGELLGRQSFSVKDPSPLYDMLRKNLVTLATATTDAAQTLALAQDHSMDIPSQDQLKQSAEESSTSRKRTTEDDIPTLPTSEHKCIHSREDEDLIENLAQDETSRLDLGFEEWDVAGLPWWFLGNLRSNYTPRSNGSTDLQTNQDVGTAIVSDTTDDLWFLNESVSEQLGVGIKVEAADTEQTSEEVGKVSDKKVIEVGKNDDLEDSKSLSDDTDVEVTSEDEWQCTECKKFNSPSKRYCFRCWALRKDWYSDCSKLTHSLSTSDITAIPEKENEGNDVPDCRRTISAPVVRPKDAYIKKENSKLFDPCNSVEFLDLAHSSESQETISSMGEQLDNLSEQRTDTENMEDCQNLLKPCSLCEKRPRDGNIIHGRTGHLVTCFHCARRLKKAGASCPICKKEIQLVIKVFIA
Target sequence (Q00987 whole entry, looked up): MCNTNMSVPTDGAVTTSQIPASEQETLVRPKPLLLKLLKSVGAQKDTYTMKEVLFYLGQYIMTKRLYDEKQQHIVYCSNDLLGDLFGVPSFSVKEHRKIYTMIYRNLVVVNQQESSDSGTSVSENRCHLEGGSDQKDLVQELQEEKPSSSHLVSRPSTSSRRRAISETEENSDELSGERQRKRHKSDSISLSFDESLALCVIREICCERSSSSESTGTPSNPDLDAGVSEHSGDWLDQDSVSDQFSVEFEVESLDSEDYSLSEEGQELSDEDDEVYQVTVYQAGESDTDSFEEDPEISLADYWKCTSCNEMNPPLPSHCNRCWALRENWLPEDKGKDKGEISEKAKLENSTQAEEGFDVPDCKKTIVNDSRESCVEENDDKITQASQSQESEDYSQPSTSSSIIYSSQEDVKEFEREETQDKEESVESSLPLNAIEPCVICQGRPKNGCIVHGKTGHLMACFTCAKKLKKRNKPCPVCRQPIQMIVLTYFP
UPR XBP1 act: activators of adaptive arm of unfolded protein response (XBP1) | 0.33% of 330,000 active | AID 463104 | CHO-XBP1 luciferase reporter, IRE1-XBP1 UPR activation, luminescence; percent of tunicamycin response, DMSO as zero | activation, % at 20 µM;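 active = versus positive control, 20 µM dose yields 30% or more activation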;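 note: 100% = tunicamycin at 10 µg/mL and 0% = DMSO only wells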
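Assay system: IRE1-XBP1 luciferase reporter CHO line. Input: 1000 cells/well. Buffer or medium: F12 with 10% serum. Doses: 20 µM, 1% DMSO. Times: overnight seeding at 37 °C, 6 h compound treatment at 37 °C. Technique: Steady-Glo luciferase glow luminescence, 10 min after reagent addition.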
Mdm2 MdmX conf: human Mdm2/MdmX binding inhibition, confirmed; shares compounds with Mdm2 MdmX PPI; luminescent assay; inhibition, % at 8 µM; 55% of 10,000 active; AID 489028; in the data active = inhibition above about 40%
FLuc counter: inhibits full-length luciferase, flagging false Mdm2/MdmX hits. shares compounds with Mdm2 MdmX PPI. SaOS-2 full-length luciferase counterscreen, luminescence. inhibition, % at 8 µM. 77% of 6,200 active;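 active = mean inhibition at 8 µM reaching about 37%, which flags the compound as non-specific, limit read from the data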;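 note: p53-null SaOS-2 cells with luciferase driven by a doxycycline-inducible promoter; compound on cells about two nights before reading with doxycycline added after day one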
* = called active by the depositor; x = no result shown. The list is not random: actives were taken first. Their share in the collection is about 4.8%.

SMILES | SKKanGAS inh | CSC inhib | Beta cell apopt | CHOP UPR activ | Mdm2 MdmX PPI | UPR XBP1 act | Mdm2 MdmX conf | others
O=C(CCl)Nc1cccc(S(=O)(=O)N2CCCCCC2)c1 | 6.9 | 18.5 | -9.0 | 14.7 | 98.2* | -0.5 | 43.6* | FLuc counter=24.0
Cc1ccc(C(=O)C[n+]2ccc3ccccc3c2)cc1 | 8.1 | 0.1 | 2.9 | 0.1 | 17.2 | -1.6 | x
OCCN1CCN(c2nc(-c3ccccc3)c3cc(Br)ccc3n2)CC1 | 4.2 | 7.0 | -3.4 | 2.4 | 25.8 | 1.4 | x
COc1cccc(NC(=O)CN(C)C(=O)c2cccnc2Sc2ccc(C)c(C)c2)c1 | -7.3 | -2.8 | 1.6 | -0.1 | 8.7 | -2.7 | x
CS(=O)(=O)Nc1ccccc1C(=O)OCC(=O)N1CCC(c2ccccc2)=N1 | x | -0.4 | -2.0 | -3.0 | 13.8 | -0.1 | x
O=C(Nc1ccc(S(=O)(=O)N2CCOCC2)cc1)c1cc(-c2ccccc2O)n[nH]1 | 7.7 | 1.8 | -4.1 | -1.4 | 1.2 | 1.1 | x
N#C/C(=C/c1cn(CC(=O)O)c2ccccc12)C(=O)Nc1ccccc1 | 0.0 | 1.8 | 2.8 | -0.7 | 51.3* | 0.4 | -16.3
O=c1c2ccccc2sn1-c1ccc(S(=O)(=O)N2CCCCC2)cc1 | -3.0 | -7.3 | -9.4 | 6.2 | 30.3 | -2.5 | x
O=C(NC1CC1)c1c(O)c2ccccc2[nH]c1=O | -1.7 | 7.5 | -1.0 | 3.9 | 58.8* | 6.4 | -6.3
CC1CN(S(=O)(=O)c2cccc(C(=O)N(CCc3ccccc3)Cc3ccccc3)c2)CC(C)O1 (stereo unspecified) | 1.7 | 16.1 | 17.1 | -0.6 | 2.8 | 0.9 | x
CCOc1ccc(-c2nnn(CC(=O)NCc3ccc(C)cc3)n2)cc1 | -16.2 | -4.4 | 1.7 | -2.0 | 28.6 | -0.2 | x
CCC(=O)Nc1cc(-c2cc3ccccc3oc2=O)ccc1OC | -1.3 | 3.3 | 4.7 | -0.3 | -14.1 | -0.6 | x
CCOc1ncccc1C(=O)OCC(=O)NCCc1ccc(S(N)(=O)=O)cc1 | x | 1.1 | 2.9 | -0.6 | -16.7 | -1.8 | x
COc1ccc(NC(=O)CC(C)c2ccccc2)cc1S(=O)(=O)N1CCOCC1 (stereo unspecified) | x | -12.8 | -1.0 | -2.8 | 9.3 | -2.2 | x
CCN1CCCC1CNC(=O)c1ccc2c(c1)NC(=O)/C(=C\c1ccc(OC)c(OC)c1)S2 (stereo unspecified) | -2.6 | 3.6 | -11.1 | -0.2 | 52.5* | 4.5 | 18.6
O=c1[nH]c2ccc(Cl)cc2c(-c2ccccc2)c1SC(=S)N1CCOCC1 | 84.0* | -13.5 | 11.1 | -1.5 | 52.7* | -1.2 | 51.5* | FLuc counter=44.8*
CC(=O)N1CCN(C(=O)c2cccc(NS(=O)(=O)c3ccc(Br)cc3)c2)CC1 | -11.6 | -7.7 | -2.3 | 1.6 | 8.1 | -1.1 | x
CC(=O)Nc1ccc(Nc2nc(C)c([N+](=O)[O-])c(Nc3ccccc3)n2)cc1 | 39.7 | 15.4 | 17.2 | 2.1 | 58.1* | 5.9 | 34.7
COc1ccc(NC(=O)CCn2c(=S)[nH]c3ccccc3c2=O)cc1OC | 5.5 | -9.2 | 4.6 | 1.2 | 6.0 | -2.5 | x
CCOc1ccc(NC(=O)Nc2ccc3c(c2)N(C)C(=O)CS3)cc1 | 0.6 | -7.6 | x | -1.1 | 43.3 | -2.1 | x
CCn1ncc(C2=NOC(C(=O)NCc3ccccc3)C2)c1C (stereo unspecified) | 7.4 | 69.3 | 5.7 | 0.1 | 61.9* | 4.2 | 52.0* | FLuc counter=83.7*
CC(=O)n1cc([C@H]2C=C(C(=O)Nc3ccccc3)O[C@@H](OCc3ccc(CO)cc3)C2)c2ccccc21 | 22.3 | 28.4 | 23.4 | 3.3 | 73.0* | 1.1 | 39.7 | FLuc counter=70.5*
O=c1c(Cl)nc2cc(Cl)ccc2n1CCNc1ncc(C(F)(F)F)cc1Cl | -1.4 | -1.4 | 2.3 | -11.8 | 96.8* | -9.4 | 43.4* | FLuc counter=6.5
CCCOc1ccccc1C1CC(=O)NC2=C1C(=O)CCC2 (stereo unspecified) | 1.5 | 52.3 | 4.8 | -1.3 | 58.3* | -3.7 | 56.0* | FLuc counter=48.3*
Cc1ccc(C(=O)O/N=C(\N)c2ccc(Br)cc2)cc1 | -6.4 | -3.9 | -0.3 | 3.8 | 98.0* | -3.0 | 29.4
SMILES | SKKanGAS inh | CSC inhib | Beta cell apopt | CHOP UPR activ | Mdm2 MdmX PPI | UPR XBP1 act | Mdm2 MdmX conf | others
C=CC[C@@H](CC(=O)N(CCO)Cc1ccccc1)C(=O)N[C@H](COC(=O)[C@@H](CC=C)Cc1ccc(F)cc1)Cc1ccccc1 | x | -5.2 | 6.2 | 7.8 | 70.2* | 0.9 | 14.3
CC(=O)Nc1nonc1-c1nc2ccccc2n1CCC(C)C | 14.7 | -7.2 | 3.1 | -0.5 | 55.7* | -2.7 | 49.7* | FLuc counter=44.8*
CC1=NOC2(C1)N(C)c1ccccc1C2(C)C (stereo unspecified) | -7.1 | 2.5 | -0.2 | -1.6 | 16.6 | -0.9 | x
O=C(NS(=O)(=O)N1CCOCC1)C1=C(N2CCCC2)COC1=O | x | x | 5.1 | -1.3 | 3.3 | 1.8 | x
N/C(=N\OC(=O)c1ccc(Br)cc1)c1ccccc1 | 5.7 | 1.1 | 8.1 | -1.3 | -115.4 | -3.5 | x
N#Cc1ccc(COC(=O)c2cnc3ccccc3n2)cc1 | -2.0 | -11.1 | -5.5 | 0.0 | 6.9 | 3.1 | x
CC1(C)C(=O)CC[C@@]2(C)[C@H]1CC[C@@]1(C)CC3=C(CC[C@@H]12)[C@@]1(C)CCC(=O)C(C)(C)[C@@H]1CC3 | x | 53.5 | 5.2 | -1.9 | 46.8 | 1.1 | x
CCOC(=O)c1csc(NC(=O)CSc2nnnn2-c2ccc(OC)cc2)n1 | -1.3 | -4.7 | -2.9 | -0.7 | 0.1 | -1.9 | x
Cc1cc(O)c(C(C)C)cc1C1(c2cc(C(C)C)c(O)cc2C)OC(=O)c2ccccc21 | 84.3* | 150.1* | 45.9 | 22.7 | 99.6* | -7.2 | 58.4* | FLuc counter=21.9
CCC1CCc2sc(C(=O)NCC(c3ccccc3OC)N3CCCC3)cc2C1 (stereo unspecified) | x | -9.1 | 0.3 | -0.3 | 75.1* | 3.2 | 18.1
COc1ccc(Oc2ccc(/C=C/C(=O)c3ccc(O)cc3)cc2[N+](=O)[O-])cc1 | -10.8 | 94.0* | 9.8 | 13.0 | 97.5* | 4.3 | 32.8
CCOc1ccc(N2C(=O)S/C(=C\c3cc(OC)c(OC)c(OC)c3)C2=O)cc1 | -1.5 | 4.1 | 10.5 | -0.3 | 53.1* | -3.1 | 13.5
Cc1cccc(N2CCN(CC(O)COc3ccccc3Cl)CC2)c1 (stereo unspecified) | 9.1 | -7.4 | -2.0 | 1.2 | 9.9 | -4.3 | x
Cc1ccc(S(=O)(=O)Nc2cc(=O)[nH]c(SCc3ccccc3Cl)n2)cc1 | 13.3 | 2.3 | 11.4 | -1.2 | 14.3 | -0.3 | x
COc1cc(C(=O)OCC(=O)Nc2cc(C)on2)ccc1OCc1ccccc1Cl | 13.2 | 8.7 | -6.7 | 2.7 | 13.2 | 1.4 | x
Cc1cccc(NC(=O)c2cccc(S(=O)(=O)N(C)c3ccccc3)c2)n1 | x | x | x | 1.1 | 14.1 | 1.5 | x
